Measurements from ChEMBL document CHEMBL1799968, “Dimethyl-diphenyl-propanamide derivatives as nonsteroidal dissociated glucocorticoid receptor agonists” (J Med Chem, 2010).

Tests used:
Estrogen receptor = target: T1, Estrogen receptor (Homo sapiens, UniProt P03372); assay: Binding affinity to ERalpha by fluorescence polarization assay
T1 sequence (P03372 whole entry): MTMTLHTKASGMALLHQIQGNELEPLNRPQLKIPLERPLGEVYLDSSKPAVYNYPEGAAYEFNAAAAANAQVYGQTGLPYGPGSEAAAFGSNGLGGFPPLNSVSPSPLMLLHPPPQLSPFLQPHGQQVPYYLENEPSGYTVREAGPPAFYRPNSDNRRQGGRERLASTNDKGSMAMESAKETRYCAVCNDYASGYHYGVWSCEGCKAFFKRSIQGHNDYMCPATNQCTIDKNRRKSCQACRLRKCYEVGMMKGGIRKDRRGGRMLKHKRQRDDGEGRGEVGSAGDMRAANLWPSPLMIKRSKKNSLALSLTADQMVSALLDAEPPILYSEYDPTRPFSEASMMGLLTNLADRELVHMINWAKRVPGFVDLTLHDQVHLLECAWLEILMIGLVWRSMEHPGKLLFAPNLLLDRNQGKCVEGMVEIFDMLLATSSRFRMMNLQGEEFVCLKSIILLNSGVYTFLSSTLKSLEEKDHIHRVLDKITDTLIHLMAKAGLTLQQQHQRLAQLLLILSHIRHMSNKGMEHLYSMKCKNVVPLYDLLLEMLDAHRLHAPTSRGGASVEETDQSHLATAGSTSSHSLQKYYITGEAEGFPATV
Method in brief: (§1)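 Fluorescence polarization competition of test compound against a fluorescently labelled ligand for binding to full-length receptor or its ligand-binding domain.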

[1] = target: T2, Mineralocorticoid receptor (Homo sapiens, UniProt P08235); assay: Agonist activity at mineralocorticoid receptor in human A549 cells; format: functional, cell-based
T2 sequence (P08235 whole entry): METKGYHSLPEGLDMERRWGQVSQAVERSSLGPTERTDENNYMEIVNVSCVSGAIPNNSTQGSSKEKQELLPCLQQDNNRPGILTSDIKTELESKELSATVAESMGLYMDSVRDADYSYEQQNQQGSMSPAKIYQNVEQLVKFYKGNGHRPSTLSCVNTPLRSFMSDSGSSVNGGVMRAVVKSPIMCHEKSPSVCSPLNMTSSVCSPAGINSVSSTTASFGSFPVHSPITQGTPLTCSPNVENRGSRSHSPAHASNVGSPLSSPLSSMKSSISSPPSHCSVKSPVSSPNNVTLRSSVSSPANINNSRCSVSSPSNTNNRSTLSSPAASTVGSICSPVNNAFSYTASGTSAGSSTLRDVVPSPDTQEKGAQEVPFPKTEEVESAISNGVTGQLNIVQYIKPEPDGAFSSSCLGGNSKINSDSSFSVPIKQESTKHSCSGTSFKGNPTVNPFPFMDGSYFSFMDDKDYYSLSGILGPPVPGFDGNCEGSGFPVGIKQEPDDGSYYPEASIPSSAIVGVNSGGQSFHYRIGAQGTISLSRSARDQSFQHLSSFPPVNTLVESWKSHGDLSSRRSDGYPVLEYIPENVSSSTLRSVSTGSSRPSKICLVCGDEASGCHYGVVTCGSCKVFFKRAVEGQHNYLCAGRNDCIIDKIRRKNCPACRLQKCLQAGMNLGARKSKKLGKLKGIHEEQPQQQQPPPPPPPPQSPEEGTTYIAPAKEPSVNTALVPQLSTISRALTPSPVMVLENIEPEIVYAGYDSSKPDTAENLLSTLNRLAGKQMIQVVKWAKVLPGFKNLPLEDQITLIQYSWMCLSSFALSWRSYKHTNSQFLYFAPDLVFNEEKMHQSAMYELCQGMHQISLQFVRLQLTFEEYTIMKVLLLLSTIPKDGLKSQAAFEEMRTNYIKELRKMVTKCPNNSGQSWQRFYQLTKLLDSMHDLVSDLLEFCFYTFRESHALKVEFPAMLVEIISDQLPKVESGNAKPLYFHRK

Progesterone receptor = target: T3, Progesterone receptor (Homo sapiens, UniProt P06401); assay: Binding affinity to progesterone receptor by fluorescence polarization assay; method in brief: as §1
T3 sequence (P06401 whole entry): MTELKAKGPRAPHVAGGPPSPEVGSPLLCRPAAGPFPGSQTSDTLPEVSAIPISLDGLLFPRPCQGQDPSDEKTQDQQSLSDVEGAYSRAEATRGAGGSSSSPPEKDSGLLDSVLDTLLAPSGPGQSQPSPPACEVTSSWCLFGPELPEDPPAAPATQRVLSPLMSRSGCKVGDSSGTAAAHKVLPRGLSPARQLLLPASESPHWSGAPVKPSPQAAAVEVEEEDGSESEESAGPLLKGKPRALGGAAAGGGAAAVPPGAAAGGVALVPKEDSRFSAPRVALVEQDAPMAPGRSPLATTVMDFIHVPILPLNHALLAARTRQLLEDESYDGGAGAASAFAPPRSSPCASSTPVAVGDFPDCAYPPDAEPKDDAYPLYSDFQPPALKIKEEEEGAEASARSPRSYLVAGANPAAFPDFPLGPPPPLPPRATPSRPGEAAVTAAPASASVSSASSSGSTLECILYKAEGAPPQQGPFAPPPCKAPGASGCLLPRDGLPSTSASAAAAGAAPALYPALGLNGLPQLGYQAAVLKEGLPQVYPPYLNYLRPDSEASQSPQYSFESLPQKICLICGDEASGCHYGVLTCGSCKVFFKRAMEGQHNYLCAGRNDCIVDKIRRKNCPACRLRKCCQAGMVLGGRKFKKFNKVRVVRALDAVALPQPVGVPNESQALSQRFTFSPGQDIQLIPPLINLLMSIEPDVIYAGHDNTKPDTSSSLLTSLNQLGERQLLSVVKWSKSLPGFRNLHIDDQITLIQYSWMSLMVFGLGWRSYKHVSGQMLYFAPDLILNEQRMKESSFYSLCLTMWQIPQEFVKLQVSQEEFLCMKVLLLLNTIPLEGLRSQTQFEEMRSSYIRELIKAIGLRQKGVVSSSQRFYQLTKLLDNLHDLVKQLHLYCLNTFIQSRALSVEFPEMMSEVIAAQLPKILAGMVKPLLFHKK

Androgen receptor = target: T4, Androgen receptor (Homo sapiens, UniProt P10275); assay: Binding affinity to androgen receptor by fluorescence polarization assay; method in brief: as §1
T4 sequence (P10275 whole entry): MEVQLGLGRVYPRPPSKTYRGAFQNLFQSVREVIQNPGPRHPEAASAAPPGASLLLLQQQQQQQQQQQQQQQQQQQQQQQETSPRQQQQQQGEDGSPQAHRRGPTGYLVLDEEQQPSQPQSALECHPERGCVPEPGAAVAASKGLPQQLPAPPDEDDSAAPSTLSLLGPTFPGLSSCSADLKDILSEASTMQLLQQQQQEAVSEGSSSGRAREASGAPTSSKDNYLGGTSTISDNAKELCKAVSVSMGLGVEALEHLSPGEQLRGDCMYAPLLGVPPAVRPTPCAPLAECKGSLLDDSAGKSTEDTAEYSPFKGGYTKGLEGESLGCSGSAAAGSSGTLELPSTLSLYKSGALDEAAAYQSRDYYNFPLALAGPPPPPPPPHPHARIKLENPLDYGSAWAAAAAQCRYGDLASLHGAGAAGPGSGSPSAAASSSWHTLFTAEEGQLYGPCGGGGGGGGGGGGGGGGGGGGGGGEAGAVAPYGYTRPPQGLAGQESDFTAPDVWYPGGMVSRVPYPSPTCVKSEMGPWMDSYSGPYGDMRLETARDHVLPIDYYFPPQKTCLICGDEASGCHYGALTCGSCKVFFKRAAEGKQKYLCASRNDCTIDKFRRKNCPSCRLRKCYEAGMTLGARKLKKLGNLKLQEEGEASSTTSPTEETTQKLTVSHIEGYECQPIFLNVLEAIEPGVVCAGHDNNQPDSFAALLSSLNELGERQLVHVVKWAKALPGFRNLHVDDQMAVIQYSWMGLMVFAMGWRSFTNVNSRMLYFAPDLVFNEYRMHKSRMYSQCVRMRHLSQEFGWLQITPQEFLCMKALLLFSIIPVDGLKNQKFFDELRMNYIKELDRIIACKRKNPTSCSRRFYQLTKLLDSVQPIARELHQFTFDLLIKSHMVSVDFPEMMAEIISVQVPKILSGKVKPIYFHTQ

Rattus norvegicus [2] = assay: Antiinflammatory activity against carrageenan-induced paw edema Sprague-Dawley rat model assessed as inhibition of hind paw swelling at 30 mg/kg, po measured after 5 hrs post carrageenan challenge; format: functional
Method in brief: (§2)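 Male SD rats, fasted overnight plus up to 6 h more. Baseline hind paw volume taken by water plethysmometer. A single oral dose was given in a biologically acceptable medium. 2 h later, under anaesthesia, 1% carrageenan in PBS was injected subcutaneously into both hind paws. Volume was read 3 h post challenge, and swelling was taken as post-challenge minus baseline.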

Rattus norvegicus [3] = assay: Antiinflammatory activity in po dosed carrageenan-induced paw edema Sprague-Dawley rat model assessed as inhibition of hind paw swelling after 5 hrs post carrageenan challenge; format: functional; method in brief: as §2
Rattus norvegicus [4] = assay: Toxicity in Sprague-Dawley rat assessed as induction of TAT activity in liver homogenates at 30 mg/kg, po after 6 hrs; format: organism-based; set-up: dose 30 mg/kg, route oral; settings: in vivo
Method in brief: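 Male SD rats, fasted, single oral dose. Liver was biopsied 6 h postdose, snap frozen, homogenised in 150 mM KCl and centrifuged. Protein-normalised supernatants were assayed for TAT activity, read as OD at 340 nm. Values are given as % of TAT activity in prednisolone-treated (30 mg/kg) rats.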

Rattus norvegicus [5] = assay: Toxicity in Sprague-Dawley rat assessed as increase in serum glucose level at 30 mg/kg, po after 6 hrs; format: organism-based; set-up: dose 30 mg/kg, route oral; settings: in vivo
Method in brief: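 Male SD rats, fasted overnight plus up to 6 h, were given a single oral dose in a biologically acceptable medium. At 6 h they were euthanised with CO2, and blood was taken by intracardiac puncture. Serum glucose was measured by the hexokinase method on an automated chemistry analyzer.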

Row | SMILES | Ki (Estrogen receptor) | EC50 [1] | Ki (Progesterone receptor) | Ki (Androgen receptor) | inhibition (INH) (Rattus norvegicus [2]; 30 mg/kg) | inhibition in vivo at 30 mg/kg (Rattus norvegicus [2]; Rattus norvegicus, Sprague-Dawley, po, 5 h) | ED50 (Rattus norvegicus [3]) | Activity (Rattus norvegicus [4]) | Activity (Rattus norvegicus [5])
1 | CC(C)(C(=O)Nc1nncs1)[C@@H](c1ccccc1)c1ccc(O)c(F)c1 | > 50000 nM | > 5000 nM | 55 nM | 993 nM | – | – | – | – | –
2 | C[C@]12C=CC(=O)C=C1CC[C@@H]1[C@@H]2[C@@H](O)C[C@@]2(C)[C@H]1CC[C@]2(O)C(=O)CO [PREDNISOLONE] | > 5000 nM | 2 nM | – | – | 42% | 57% | 19 mg/kg | Toxic | Toxic
